In ChEMBL document CHEMBL1140759, “Synthesis, anti-Toxoplasma gondii and antimicrobial activities of benzaldehyde 4-phenyl-3-thiosemicarbazones and 2-[(phenylmethylene)hydrazono]-4-oxo-3-phenyl-5-thiazolidineacetic acids” (Bioorg Med Chem, 2008):
Converted amounts (≈) assume the structure as drawn.

Experiments:
Staphylococcus aureus [1] = assay: Antimicrobial activity against Staphylococcus aureus at 100 ug/disc; type: functional; details: read-out: IZ
Procedure, shortened: (§1)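 Agar disc diffusion: paper discs loaded with compound placed on agar plates seeded with a standardised microbial suspension. DMSO-only discs served as negative control. Chloramphenicol and rifampicin (bacteria) or nistatin (fungi) gave reference zones. Read-out was mean zone of inhibition diameter (mm). Each experiment was run three times and repeated if results differed.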

Bacillus subtilis [2] = assay: Antimicrobial activity against Bacillus subtilis at 100 ug/disc; type: functional; details: read-out: IZ
Procedure, shortened: (§2)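 Disc diffusion on agar plates inoculated with a standardized microbial suspension, with paper discs carrying known compound amounts. DMSO-only discs served as negative controls, and chloramphenicol, rifampicin (bacteria) or nistatin (fungi) as references. The read-out is the mean inhibition zone diameter in mm. Each run was done three times and repeated if results differed.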

Micrococcus luteus [3] = assay: Antimicrobial activity against Micrococcus luteus at 100 ug/disc; type: functional; details: read-out: IZ; procedure, shortened: as §2
Escherichia coli [4] = assay: Antimicrobial activity against Escherichia coli at 100 ug/disc; type: functional; details: read-out: IZ; procedure, shortened: as §2
Klebsiella pneumoniae [5] = assay: Antimicrobial activity against Klebsiella pneumoniae at 100 ug/disc; type: functional; details: read-out: IZ; procedure, shortened: as §2
Enterococcus faecalis [6] = assay: Antimicrobial activity against Streptococcus faecalis; type: functional
Procedure, shortened: (§3)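 Tube dilution MIC, run on compounds with a disc-diffusion zone of at least 18 mm. The DMSO stock (1 mg/mL) was serially diluted to 10–220 µg/mL final in medium, and strains were inoculated at 10^8/mL. Media were tryptic soy or nutrient agar for bacteria and Sabouraud liquid for fungi, incubated 24–48 h at 37 °C (bacteria) or 30 °C (fungi). MIC is the lowest concentration giving clear tubes.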

Staphylococcus aureus [7] = assay: Antimicrobial activity against Staphylococcus aureus; type: functional; procedure, shortened: as §3
Enterococcus faecalis [8] = assay: Antimicrobial activity against Streptococcus faecalis at 100 ug/disc; type: functional; details: read-out: IZ; procedure, shortened: as §2
Mycolicibacterium phlei [9] = assay: Antimicrobial activity against Mycobacterium phlei at 100 ug/disc; type: functional; details: read-out: IZ; procedure, shortened: as §2
[10] = test system: Mycolicibacterium smegmatis; assay: Antimicrobial activity against Mycobacterium smegmatis at 100 ug/disc; type: functional; details: read-out: IZ; procedure, shortened: as §2
[11] = test system: Mycobacterium tuberculosis; assay: Antimicrobial activity against Mycobacterium tuberculosis at 100 ug/disc; type: functional; details: read-out: IZ; procedure, shortened: as §1
[12] = test system: Mycolicibacterium smegmatis; assay: Antimicrobial activity against Mycobacterium smegmatis; type: functional; procedure, shortened: as §3
[13] = test system: Mycobacterium tuberculosis; assay: Antimicrobial activity against Mycobacterium tuberculosis; type: functional
Toxoplasma gondii [14] = assay: Antiparasitic activity against Toxoplasma gondii infected african green monkey Vero cells at 2 mM assessed as infected cells; type: functional
Procedure, shortened: (§4)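 Vero cells were infected with RH-strain tachyzoites (5:1 parasite:cell) for 1 h, washed with PBS, and grown 24 h at 37 °C in medium 199 with 5% FCS. Compound was then added for 24 h. Cells were fixed with Bouin's, stained with Giemsa, and at least 400 cells were counted by light microscopy for the percentage infected. Hydroxyurea and sulfadiazine served as references.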

Toxoplasma gondii [15] = assay: Antiparasitic activity against Toxoplasma gondii infected african green monkey Vero cells at 0.1 mM assessed as infected cells; type: functional; procedure, shortened: as §4
Toxoplasma gondii [16] = assay: Antiparasitic activity against Toxoplasma gondii infected african green monkey Vero cells at 5 mM assessed as infected cells; type: functional; procedure, shortened: as §4
Toxoplasma gondii [17] = assay: Antiparasitic activity against Toxoplasma gondii infected african green monkey Vero cells at 8 mM assessed as infected cells; type: functional; procedure, shortened: as §4
Toxoplasma gondii [18] = assay: Antiparasitic activity against Toxoplasma gondii infected african green monkey Vero cells at 20 mM assessed as infected cells; type: functional; procedure, shortened: as §4
Vero = assay: Inhibition of uninfected african green monkey Vero cells; type: cell-based; details: Chlorocebus sabaeus
Toxoplasma gondii [19] = assay: Inhibition of Toxoplasma gondii infected in african green monkey Vero cells; type: functional, organism-based
Procedure, shortened: (§5)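 Infected Vero cultures were exposed to compound at 0.01–30 mM for 24 h, in triplicate per assay. IC50 for infected cells and intracellular parasites was derived by non-linear regression, using trypan blue exclusion.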

Toxoplasma gondii [20] = assay: Inhibition of intracellular parasite Toxoplasma gondii; type: functional, organism-based; procedure, shortened: as §5
Staphylococcus aureus [21] = assay: Antimicrobial activity against Staphylococcus aureus at 300 ug/disc; type: functional; details: read-out: IZ; procedure, shortened: as §2
Bacillus subtilis [22] = assay: Antimicrobial activity against Bacillus subtilis at 300 ug/disc; type: functional; details: read-out: IZ; procedure, shortened: as §2
Micrococcus luteus [23] = assay: Antimicrobial activity against Micrococcus luteus at 300 ug/disc; type: functional; details: read-out: IZ; procedure, shortened: as §2
Escherichia coli [24] = assay: Antimicrobial activity against Escherichia coli at 300 ug/disc; type: functional; details: read-out: IZ; procedure, shortened: as §2
Klebsiella pneumoniae [25] = assay: Antimicrobial activity against Klebsiella pneumoniae at 300 ug/disc; type: functional; details: read-out: IZ; procedure, shortened: as §2
Enterococcus faecalis [26] = assay: Antimicrobial activity against Streptococcus faecalis at 300 ug/disc; type: functional; details: read-out: IZ; procedure, shortened: as §2
Mycolicibacterium phlei [27] = assay: Antimicrobial activity against Mycobacterium phlei at 300 ug/disc; type: functional; details: read-out: IZ; procedure, shortened: as §2
[28] = test system: Mycolicibacterium smegmatis; assay: Antimicrobial activity against Mycobacterium smegmatis at 300 ug/disc; type: functional; details: read-out: IZ; procedure, shortened: as §2
[29] = test system: Mycobacterium tuberculosis; assay: Antimicrobial activity against Mycobacterium tuberculosis at 300 ug/disc; type: functional; details: read-out: IZ; procedure, shortened: as §1
Saccharomyces cerevisiae [30] = assay: Antimicrobial activity against Saccharomyces cerevisiae at 300 ug/disc; type: functional; details: read-out: IZ; procedure, shortened: as §2
Candida [31] = assay: Antimicrobial activity against Candida sp. IMUR1224 at 300 ug/disc; type: functional; details: read-out: IZ; procedure, shortened: as §2
Candida albicans = assay: Antimicrobial activity against Candida albicans at 300 ug/disc; type: functional; details: read-out: IZ; procedure, shortened: as §2
Candida [32] = assay: Antimicrobial activity against Candida sp. IMUR4249 at 300 ug/disc; type: functional; details: read-out: IZ; procedure, shortened: as §2
Candida [33] = assay: Antimicrobial activity against Candida sp. IMUR720 at 300 ug/disc; type: functional; details: read-out: IZ; procedure, shortened: as §2
Candida [34] = assay: Antimicrobial activity against Candida sp. IMUR4249; type: functional; procedure, shortened: as §3
Saccharomyces cerevisiae [35] = assay: Antimicrobial activity against Saccharomyces cerevisiae at 100 ug/disc; type: functional, organism-based; procedure, shortened: as §1
Candida [36] = assay: Antimicrobial activity against Candida sp. IMUR1224 at 100 ug/disc; type: functional, organism-based; procedure, shortened: as §1
Candida [37] = assay: Antimicrobial activity against Candida sp. IMUR4249 at 100 ug/disc; type: functional, organism-based; procedure, shortened: as §1
Candida [38] = assay: Antimicrobial activity against Candida sp. IMUR720 at 100 ug/disc; type: functional, organism-based; procedure, shortened: as §1

Row | Compound | zone of inhibition at 100 µg/disc (Staphylococcus aureus [1]) | zone of inhibition at 100 µg/disc (Bacillus subtilis [2]) | zone of inhibition at 100 µg/disc (Micrococcus luteus [3]) | zone of inhibition at 100 µg/disc (Escherichia coli [4]) | MBC (Enterococcus faecalis [6]) | MIC (Enterococcus faecalis [6]) | MBC (Staphylococcus aureus [7]) | MIC (Staphylococcus aureus [7]) | MBC [12] | MIC [12] | MBC [13] | MIC [13] | Activity (Toxoplasma gondii [14]) | Activity (Toxoplasma gondii [15]) | Activity (Toxoplasma gondii [16]) | Activity (Toxoplasma gondii [17]) | Activity (Toxoplasma gondii [18]) | IC50 (Vero) | IC50 (Toxoplasma gondii [19]) | IC50 (Toxoplasma gondii [20]) | further results
1 | O=C(N[C@H](CO)[C@H](O)c1ccc([N+](=O)[O-])cc1)C(Cl)Cl [CHLORAMPHENICOL] | 25 mm | 27 mm | 50 mm | 27 mm | 60 mg/L (≈ 186 µM) | 70 mg/L (≈ 217 µM) | 20 mg/L (≈ 61.9 µM) | 25 mg/L (≈ 77.4 µM) | – | – | – | – | – | – | – | – | – | – | – | – | zone of inhibition at 100 µg/disc (Klebsiella pneumoniae [5]): 25 mm
2 | CO[C@H]1/C=C/O[C@@]2(C)Oc3c(C)c(O)c4c(O)c(c(/C=N/N5CCN(C)CC5)c(O)c4c3C2=O)NC(=O)/C(C)=C\C=C\[C@H](C)[C@H](O)[C@@H](C)[C@@H](O)[C@@H](C)[C@H](OC(C)=O)[C@@H]1C [RIFAMPIN] | 31 mm | 20 mm | 49 mm | 14 mm | – | – | – | – | 130 mg/L (≈ 158 µM) | 140 mg/L (≈ 170 µM) | 100 mg/L (≈ 122 µM) | 110 mg/L (≈ 134 µM) | – | – | – | – | – | – | – | – | zone of inhibition at 100 µg/disc (Enterococcus faecalis [8]): 20 mm; zone of inhibition at 100 µg/disc (Mycolicibacterium phlei [9]): 25 mm; zone of inhibition at 100 µg/disc [10]: 30 mm; zone of inhibition at 100 µg/disc [11]: 28 mm
3 | CC(C)(C)c1cc(/C=N/N=C2\SC(CC(=O)O)C(=O)N2c2ccccc2)cc(C(C)(C)C)c1O (stereo not drawn) | – | – | – | – | 190 mg/L (≈ 395 µM) | 200 mg/L (≈ 415 µM) | 45 mg/L (≈ 93.4 µM) | 50 mg/L (≈ 104 µM) | 140 mg/L (≈ 291 µM) | 150 mg/L (≈ 311 µM) | 100 mg/L (≈ 208 µM) | 110 mg/L (≈ 228 µM) | 0% | 53.55% | 0% | 0% | 0% | 1000 µM | 1000 µM | 1000 µM | zone of inhibition at 300 µg/disc (Staphylococcus aureus [21]): 26 mm; zone of inhibition at 300 µg/disc (Bacillus subtilis [22]): 19 mm; zone of inhibition at 300 µg/disc (Micrococcus luteus [23]): 22 mm; zone of inhibition at 300 µg/disc (Escherichia coli [24]): < 7 mm; zone of inhibition at 300 µg/disc (Klebsiella pneumoniae [25]): < 7 mm; zone of inhibition at 300 µg/disc (Enterococcus faecalis [26]): 18 mm; zone of inhibition at 300 µg/disc (Mycolicibacterium phlei [27]): 16 mm; zone of inhibition at 300 µg/disc [28]: 26 mm; zone of inhibition at 300 µg/disc [29]: 23 mm; zone of inhibition at 300 µg/disc (Saccharomyces cerevisiae [30]): < 7 mm; zone of inhibition at 300 µg/disc (Candida [31]): < 7 mm; zone of inhibition at 300 µg/disc (Candida albicans): 9 mm; zone of inhibition at 300 µg/disc (Candida [32]): < 7 mm; zone of inhibition at 300 µg/disc (Candida [33]): < 7 mm
4 | O=C(O)CC1S/C(=N\N=C\c2ccc(Cl)c(Cl)c2)N(c2ccccc2)C1=O (stereo not drawn) | – | – | – | – | – | – | – | – | – | – | 90 mg/L (≈ 213 µM) | 100 mg/L (≈ 237 µM) | 0% | 101% | 0% | 0% | 0% | 4000 µM | 1500 µM | 1000 µM | zone of inhibition at 300 µg/disc (Staphylococcus aureus [21]): 11 mm; zone of inhibition at 300 µg/disc (Bacillus subtilis [22]): 16 mm; zone of inhibition at 300 µg/disc (Micrococcus luteus [23]): 19 mm; zone of inhibition at 300 µg/disc (Escherichia coli [24]): < 7 mm; zone of inhibition at 300 µg/disc (Klebsiella pneumoniae [25]): < 7 mm; zone of inhibition at 300 µg/disc (Enterococcus faecalis [26]): 11 mm; zone of inhibition at 300 µg/disc (Mycolicibacterium phlei [27]): 12 mm; zone of inhibition at 300 µg/disc [28]: 13 mm; zone of inhibition at 300 µg/disc [29]: 18 mm; zone of inhibition at 300 µg/disc (Saccharomyces cerevisiae [30]): < 7 mm; zone of inhibition at 300 µg/disc (Candida [31]): < 7 mm; zone of inhibition at 300 µg/disc (Candida albicans): 7 mm; zone of inhibition at 300 µg/disc (Candida [32]): 21 mm; MFC (Candida [34]): 100 mg/L (≈ 237 µM); MIC (Candida [34]): 120 mg/L (≈ 284 µM); zone of inhibition at 300 µg/disc (Candida [33]): < 7 mm
5 | NYSTATIN | – | – | – | – | – | – | – | – | – | – | – | – | – | – | – | – | – | – | – | – | inhibition zone (IZ) (Saccharomyces cerevisiae [35]): 20 mm; inhibition zone (IZ) (Candida [36]): 30 mm; inhibition zone (IZ) (Candida [37]): 32 mm; MFC (Candida [34]): 70 mg/L; MIC (Candida [34]): 80 mg/L; inhibition zone (IZ) (Candida [38]): 20 mm
